Shown are actives, neighbours in structure and some others; about 3.5% of the full set was active somewhere.
Pf gametocyte: kills late stage P. falciparum gametocytes | AID 743093 | 150,000 tested, 0.065% active | P. falciparum stage V gametocytes, ATP luminescence, 24 h | inhibition, % at 10.9 µM;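 active = inhibition above the mean plus 3 SD of compounds within the control limits, set per campaign, cut at about 38% in these data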
APP 5'UTR act: APP 5'UTR luciferase reporter activation. 190,000 tested, 1% active. AID 1276. SH-SY5Y APP 5'UTR luciferase reporter, luminescence; zero percent = DMSO vehicle wells. activation, % at 2 µM;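 active = activation above a set limit, based on mean plus 3 SD of controls, cut at about 140% in these data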
FLuc act counter: firefly luciferase counter-screen for stimulation assays. activation factor at 10 µM. P08659. 200,000 tested, under 10 active. ATPlite luciferase biochemical, luminescence, 10 min; 0 = ATP-free wells, 1 = DMSO control;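 active = luciferase activation factor, scaled between plate controls, of at least 2 with compound at 10 µM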
Target sequence (P08659 whole entry, looked up): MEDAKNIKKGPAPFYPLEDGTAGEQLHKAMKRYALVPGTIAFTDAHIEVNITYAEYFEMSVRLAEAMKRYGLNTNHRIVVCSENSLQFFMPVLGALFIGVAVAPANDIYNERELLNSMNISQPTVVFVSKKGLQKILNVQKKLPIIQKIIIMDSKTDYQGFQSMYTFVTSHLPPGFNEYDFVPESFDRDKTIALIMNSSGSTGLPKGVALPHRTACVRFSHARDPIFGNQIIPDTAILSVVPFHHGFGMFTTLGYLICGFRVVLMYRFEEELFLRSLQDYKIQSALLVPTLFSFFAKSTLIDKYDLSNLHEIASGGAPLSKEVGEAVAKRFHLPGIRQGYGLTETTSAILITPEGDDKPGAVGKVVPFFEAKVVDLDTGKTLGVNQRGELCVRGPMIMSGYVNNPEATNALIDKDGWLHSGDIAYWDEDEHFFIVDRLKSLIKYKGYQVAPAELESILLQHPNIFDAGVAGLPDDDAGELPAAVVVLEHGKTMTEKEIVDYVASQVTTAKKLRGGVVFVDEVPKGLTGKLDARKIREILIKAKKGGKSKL
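Material: Luciferase/luciferin reagent mix | Doses: Test compounds dosed from 2 mM stocks in 100% DMSO | Timing: 10 min incubation after luciferase reagent addition, room temperature | Measured by: Luminescence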
NF-kB neuron act: raises NF-kB expression in human neuronal cells; NF-kB reporter expression; hits give high values; fold change at 12.5 µM; 190,000 tested, 1.6% active; AID 1239; in the data active = fold change above about 3.3
STAT1 act: STAT1 signaling activation; AID 932; activation (% of control), % at 5.5 µM; NIH 3T3 STAT1-luciferase reporter, IFN-gamma, luminescence; 100% = IFN-gamma alone, no compound; 200,000 tested, 2.6% active;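 active = activation above the screen-wide mean activation plus 3 SD, cut at about 130% in these data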
FLuc inh counter: counter-screen for luciferase assay inhibitors: firefly luciferase inhibition; P08659; inhibition, % at 10 µM; ATPLite firefly luciferase biochemical luminescence, 10 min; 200,000 tested, 1.5% active;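 active = inhibition above about 50% when tested at 10 µM, limit read from the data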
Of the large screens only hits and unclear results are named; the others gave an inactive call.

CC(=O)N(C)c1ccc(N=Nc2c(C)[nH]n(C(N)=S)c2=O)cc1	APP 5'UTR act 139, NF-kB neuron act 4.5, STAT1 act 148 (no result: Pf gametocyte)
Cc1ccc(-n2ncc(N(C)C)c(Cl)c2=O)cc1	STAT1 act 132
Cc1ccc(S/C=C\C(=O)c2ccccc2)cc1	APP 5'UTR act 144, NF-kB neuron act 10, FLuc inh counter 91
O=C(CCCn1nnc(-c2cccnc2)n1)c1ccc(F)cc1	none
Cn1c(SCc2ccccc2)nc(N)c(N=O)c1=O	none (no result: APP 5'UTR act, FLuc act counter, NF-kB neuron act, STAT1 act, FLuc inh counter)
CN1CCN(c2ccc(NC(=O)c3sc4ccccc4c3Cl)cc2)CC1	APP 5'UTR act 182
Cc1ccc(C)c(S(=O)(=O)N2CCN(c3ncccn3)CC2)c1	NF-kB neuron act 4.8
N[C@@H](CO)c1nnc([C@H](CCC(=O)O)NC(=O)C2CCNCC2)o1	none
O=C(O)c1ccc(NC(=O)c2ccccc2Br)c(NC(=O)c2ccccc2Br)c1	none (no result: APP 5'UTR act, FLuc act counter, NF-kB neuron act, STAT1 act, FLuc inh counter)
C/C(=C\C(=O)Nc1nccs1)c1ccccc1	STAT1 act 144 (no result: Pf gametocyte)
COCCOC(=O)c1[nH]c2c(c1C)C(=O)CC(c1ccco1)C2 (centres undefined)	none (no result: Pf gametocyte)
Fc1cc(F)cc(NC(=S)N2CCC(c3ccccc3)C2)c1 (centres undefined)	STAT1 act 141
CCOC(=O)C1CCC(CNCc2ccccc2C)CC1 (centres undefined)	none (no result: Pf gametocyte)
C#CCSc1nnc(-c2ccc(C)cc2)o1	NF-kB neuron act 3.7, STAT1 act 129, FLuc inh counter 56 (no result: Pf gametocyte)
CCc1nc2ccccc2c(=O)n1/N=C/c1ccc(OC)cc1	none (no result: APP 5'UTR act, FLuc act counter, NF-kB neuron act, STAT1 act, FLuc inh counter)
COc1ccc(-c2nc(-c3ccccc3OC)no2)cc1OC	STAT1 act 132
COc1ccc(-n2ncc(N(C)n3cccc3)c(Cl)c2=O)cc1	NF-kB neuron act 3.7, STAT1 act 134, FLuc inh counter 54
COC(c1ccccc1)c1nnc(CCC(=O)NC2CCCCC2)o1 (centres undefined)	none
CC1CCc2nc(NC(=O)Nc3ccc4c(c3)OCO4)sc2C1 (centres undefined)	FLuc inh counter 53
Clc1ccc2oc(-c3ccccc3)cc(=NCCCN3CCOCC3)c2c1	STAT1 act 147
O=C(CCl)Nc1ccc(N=Nc2ccccc2)cc1	none
Cc1cc(C)c2c(N)c3ccccc3nc2n1	STAT1 act 132
C/C(=N\OC(=O)NC(C)C)c1sc(-c2ccc(Cl)cc2)nc1C	NF-kB neuron act 5.8
COC(=O)c1c(-c2ccccc2)csc1NC1=NS(=O)(=O)c2ccccc21	STAT1 act 135.5, FLuc inh counter 65.4 (no result: Pf gametocyte)
COc1ccc(-n2c(C)cc(/C=N/Nc3nnc(C)n3N)c2C)cc1	STAT1 act 131
O=C(Nc1nnc(COc2ccc(Cl)cc2)s1)c1ccco1	none
COc1ccc(NC(=O)/C(C#N)=C\c2ccc(N3CCOCC3)o2)cc1	FLuc inh counter 84
N#C/C(=C/c1ccc(N2CCOCC2)o1)c1nc2ccccc2[nH]1	APP 5'UTR act 158, STAT1 act 149, FLuc inh counter 82
Cc1c(NC(=O)Nc2cc(F)c(F)cc2Cl)c(=O)n(-c2ccccc2)n1C	none (no result: APP 5'UTR act, FLuc act counter, NF-kB neuron act, STAT1 act, FLuc inh counter)
C/C(=N\OC(=O)c1ccc(Cl)cc1)c1sc(-c2ccccc2)nc1C	NF-kB neuron act 4.4
CCOC(=O)/C=C(\C)N1N=C(c2ccccc2)CC1c1ccccc1 (centres undefined)	STAT1 act 142
CC(C)(C)Nc1nc2ccc([N+](=O)[O-])cc2o1	none (no result: APP 5'UTR act, FLuc act counter, NF-kB neuron act, STAT1 act, FLuc inh counter)
Cc1ccc(C)c(SCC(=O)OC/C(O)=C(\C#N)c2nc3ccccc3[nH]2)c1	none
CCC(C(=O)OCC(=O)Nc1ccc(C(N)=O)cc1)c1ccccc1 (centres undefined)	none
O=C(N/N=C/c1ccccc1[N+](=O)[O-])c1ccc2c(c1)OCCO2	none (no result: APP 5'UTR act, FLuc act counter, NF-kB neuron act, STAT1 act, FLuc inh counter)
CN(CCCC1CCCC1)C(=O)CCc1nnc(-c2ccccc2)o1	STAT1 act 148
COc1ccc(OCc2cccc(C(=O)O)c2)cc1	NF-kB neuron act 8.6, FLuc inh counter 83 (no result: Pf gametocyte, APP 5'UTR act, STAT1 act)
Cc1ccc(Nc2nnc(C)c3ccccc23)c(C)c1	none (no result: APP 5'UTR act, FLuc act counter, NF-kB neuron act, STAT1 act, FLuc inh counter)
Cc1ccc(NC(=S)N2CCN(c3ccccc3F)CC2)c(C)c1	none (no result: APP 5'UTR act, FLuc act counter, NF-kB neuron act, STAT1 act, FLuc inh counter)
COC(=O)c1ccc(NC(=S)N2CCC(C(N)=O)CC2)cc1	none (no result: Pf gametocyte)
O=C(CN1CCOCC1)Nc1ccccc1C(=O)O	none (no result: Pf gametocyte)
O=C(/C=C\Nc1ccc2c(c1)OCO2)c1cccs1	APP 5'UTR act 178, NF-kB neuron act 6.3, FLuc inh counter 96
O=C1/C(=C\Nc2ccc(Cl)cc2)CCN1c1ncccn1	none
C/C(=N\OCC(=O)NC(C)C)c1cccs1	none
CC(=O)c1cnn(-c2ccccc2)c1C	none
CC(C)NC(=O)C1CCN(C2CCN(Cc3ccc4cccc(F)c4n3)CC2)CC1	none
CCc1cccc(CC)c1NC(=O)/C(C#N)=C/c1ccccc1C(F)(F)F	NF-kB neuron act 3.43
COC(=O)c1ccc(N2C(=O)c3ccc(OC)c(OC)c3C2=O)cc1	none (no result: Pf gametocyte, NF-kB neuron act)
CC(=O)c1cnc2c(-c3ccc(Cl)cc3)cnn2c1C	none (no result: Pf gametocyte)
CC(=O)NCCc1c(C)n(Cc2ccccc2)c2ccccc12	none (no result: APP 5'UTR act, FLuc act counter, NF-kB neuron act, STAT1 act, FLuc inh counter)
COc1ccc(CCNC(=O)C2CCN(S(=O)(=O)c3ccc(C)cc3)CC2)cc1OC	none (no result: APP 5'UTR act, FLuc act counter, NF-kB neuron act, STAT1 act, FLuc inh counter)
O=[N+]([O-])c1ccc2nc(-c3ccccc3)oc2c1	STAT1 act 148
O=C(NCC1CCCO1)c1ccc(N2CCCCC2)nc1 (centres undefined)	none
COCCNC(=O)/C(C#N)=C/c1ccc2c(c1)OCO2	none
Cc1c(Br)c(C(F)(F)F)nn1CC(=O)NCCCn1ccnc1	none
CCOc1ccc(NC(=S)Nc2ccc(OCC)cc2)cc1	none
COCCn1nnnc1C(c1cccs1)N1CCCC(C)C1 (centres undefined)	none
CC(C)OC(=O)CSc1nc2c(cc1C#N)CCCCC2	none
O=C(Nc1ccc2oc(=O)ccc2c1)c1cc2ccccc2o1	STAT1 act 148 (no result: Pf gametocyte)
O=C(NN=C1CCCCCCC1)c1ccccn1	APP 5'UTR act 170
O=C(Nc1ccc2ncccc2c1)c1ccccc1	none (no result: APP 5'UTR act, FLuc act counter, NF-kB neuron act, STAT1 act, FLuc inh counter)
CCc1ccc(NC(=S)N2CCCCCCC2)cc1	FLuc inh counter 54
CN(C)/C=N/C(=S)Nc1ccc(Br)cc1F	STAT1 act 130 (no result: Pf gametocyte)
COc1cccc(CSc2nc3ccccc3[nH]2)c1	NF-kB neuron act 4, FLuc inh counter 67 (no result: Pf gametocyte)
O=C(NCc1ccccc1)c1ccc2nc(N3CCOCC3)sc2c1	none (no result: APP 5'UTR act, FLuc act counter, NF-kB neuron act, STAT1 act, FLuc inh counter)
Cn1c(NC(=O)c2cccnc2)nc2ccccc21	STAT1 act 148 (no result: Pf gametocyte)
Fc1ccccc1CSc1nc2ccccc2[nH]1	APP 5'UTR act 198, NF-kB neuron act 10, STAT1 act 136, FLuc inh counter 51
CCOC(=O)c1c(C)[nH]c2cc(Br)c(O)cc12	NF-kB neuron act 3.4
CCn1c(C2CCN(Cc3ccccc3)CC2)n[nH]c1=S	APP 5'UTR act 154
N/C(=N\OC(=O)C12CC3CC(CC(C3)C1)C2)c1ccccc1	FLuc inh counter 65 (no result: Pf gametocyte)
Oc1oc(-c2ccccc2)nc1/C=N/c1ccccn1	STAT1 act 129
CC(=O)NCCn1c(SCC(=O)c2ccc(Cl)cc2)nc2ccccc2c1=O	none (no result: Pf gametocyte)

Screening results: PubChem BioAssay, several laboratories
